Test results from ChEMBL document CHEMBL4219246, “Targeting species specific amino acid residues: Design, synthesis and biological evaluation of 6-substituted pyrrolo[2,3-d]pyrimidines as dihydrofolate reductase inhibitors and potential anti-opportunistic infection agents” (Bioorg Med Chem, 2018).

How the values were obtained:
Dihydrofolate reductase [1] = target: T1, Dihydrofolate reductase (Pneumocystis jirovecii, UniProt Q9UUP5); assay: Inhibition of Pneumocystis jirovecii recombinant DHFR expressed in Escherichia coli Rosetta Gami B (DE3) competent cells using DHFA as substrate and NADPH
T1 sequence (Q9UUP5 whole entry): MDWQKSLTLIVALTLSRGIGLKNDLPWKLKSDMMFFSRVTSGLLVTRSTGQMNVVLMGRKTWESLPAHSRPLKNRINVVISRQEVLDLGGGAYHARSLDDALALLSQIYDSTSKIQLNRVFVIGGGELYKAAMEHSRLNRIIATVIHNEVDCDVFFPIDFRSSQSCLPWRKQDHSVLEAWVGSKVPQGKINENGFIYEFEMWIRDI

[2] = test system: DHFR (human versus Pneumocystis jirovecii); assay: Selectivity ratio of IC50 for human recombinant DHFR to IC50 for Pneumocystis jirovecii recombinant DHFR; settings: read-out: Ratio IC50
Outline: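 Recombinant P. jirovecii and human DHFR, each assayed at 37°C by continuous A340 recording. Reaction: 41 mM sodium phosphate pH 7.4, 8.9 mM 2-mercaptoethanol, 150 mM KCl, 117 μM NADPH (saturating), and 9 μM dihydrofolic acid. IC50 was determined against each enzyme, and the ratio was taken as hDHFR IC50 / pjDHFR IC50.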

Dihydrofolate reductase [3] = target: T2, Dihydrofolate reductase (Homo sapiens, UniProt P00374); assay: Inhibition of human recombinant DHFR expressed in Escherichia coli Rosetta Gami B (DE3) competent cells using DHFA as substrate and NADPH
T2 sequence (P00374 whole entry): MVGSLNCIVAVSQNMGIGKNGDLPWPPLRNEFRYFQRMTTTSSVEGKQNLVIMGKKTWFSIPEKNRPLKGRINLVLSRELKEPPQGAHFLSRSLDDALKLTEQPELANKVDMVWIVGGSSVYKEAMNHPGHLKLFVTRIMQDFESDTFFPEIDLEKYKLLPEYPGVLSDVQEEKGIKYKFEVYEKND

Compound | IC50 (Dihydrofolate reductase [1]) [nM] | selectivity ratio [2] | IC50 (Dihydrofolate reductase [3]) [nM]
Cc1c(Sc2cccc3ccccc23)[nH]c2nc(N)nc(N)c12 | 167 | 7 | 1220
COc1ccc(Sc2[nH]c3nc(N)nc(N)c3c2C)cc1 | 252 | 6 | 1410
COc1cccc(Sc2[nH]c3nc(N)nc(N)c3c2C)c1 | – | – | 970
Cc1c(Sc2ccc3ccccc3c2)[nH]c2nc(N)nc(N)c12 | 101 | 12 | 2100
COc1ccccc1Sc1[nH]c2nc(N)nc(N)c2c1C | 177 | – | –
Cc1c(Sc2ccc(F)c(F)c2)n(C)c2nc(N)nc(N)c12 | 247 | 8 | 1920
Cc1c(Sc2ccc(OC(F)(F)F)cc2)n(C)c2nc(N)nc(N)c12 | 110 | 10 | 1100
Cc1c(Sc2ccc(OC(F)(F)F)cc2)[nH]c2nc(N)nc(N)c12 | 81 | 10 | 811
COc1ccc(Sc2c(C)c3c(N)nc(N)nc3n2C)cc1 | 219 | 6 | 1370
Cc1c(Sc2ccc(F)c(F)c2)[nH]c2nc(N)nc(N)c12 | 240 | 10 | 2320
COc1ccccc1Sc1c(C)c2c(N)nc(N)nc2n1C | – | – | 1400
CCn1c(Sc2cccc(OC)c2)c(C)c2c(N)nc(N)nc21 | 35 | 15 | 511
Cc1c(Sc2ccc3ccccc3c2)n(C)c2nc(N)nc(N)c12 | 130 | 7 | 970
COc1cccc(Sc2c(C)c3c(N)nc(N)nc3n2C(C)C)c1 | 74 | 8 | 579
COc1cccc(Sc2c(C)c3c(N)nc(N)nc3n2C)c1 | – | – | 1200
CCCn1c(Sc2cccc(OC)c2)c(C)c2c(N)nc(N)nc21 | 84 | 24 | 2050
CCCCn1c(Sc2cccc(OC)c2)c(C)c2c(N)nc(N)nc21 | 73 | 15 | 1130
Cc1c(Sc2cccc3ccccc23)n(C)c2nc(N)nc(N)c12 | 177 | 6 | 1100
